In experiment [1] the target is T1, Liver X receptor (Homo sapiens) (UniProt Q13133+P55055). Put plainly: Modulation of LXR in human HepG2 cells assessed as decrease of T0901317-induced SCD1 mRNA expression at 10 uM after 4 days by qPCR analysis. The format is cell-based. A general note: In qPCR the cycle at which signal appears reflects the starting amount.
In experiment [2] the target is T1, Liver X receptor (Homo sapiens). As to the kind of experiment: Modulation of LXR in human myotubes assessed as decrease of T0901317-induced FAS mRNA expression at 10 uM after 4 days by qPCR analysis. Summed up: (§1)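 Cells given 1 mM T0901317 (so in the source) together with […] test compound; DMSO 0.1% vehicle. Myotubes treated 4 days, HepG2 24 h. Total RNA reverse-transcribed with hexamer primers, then SYBR Green qPCR. Expression normalized to 36B4 and given as fold change vs DMSO control, mean ± SEM, n = 3–11 separate experiments, at least 3 parallels each.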

Experiment [3] shares this target. Put plainly: Modulation of LXR in human myotubes assessed as increase of D-[14C(U)]deoxy-D-glucose uptake at 50 uM after 4 days by scintillation counting. The format is protein assay. Summed up: (§2)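 Primary myotubes, 7 days differentiated, treated 4 days with compounds in 0.1% DMSO. Then given D-[14C(U)]deoxy-D-glucose (100 mM as printed) for 4 h. Washed twice with ice-cold PBS, lysed in 0.1 M NaOH and counted by liquid scintillation. Uptake normalized to protein; mean ± SEM of separate experiments, at least 3 parallels each.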

For experiment [4] the target is unchanged. As to the kind of experiment: Modulation of LXR in human HepG2 cells assessed as reduction of T0901317-induced lipogenesis using [1-14C]acetate at 1 uM after 4 days by scintillation counting. The format is cell-based.
Experiment [5] has the same target. As to the kind of experiment: Modulation of LXR in human HepG2 cells assessed as decrease of T0901317-induced FAS mRNA expression at 10 uM after 4 days by qPCR analysis. The format is cell-based.
For experiment [6] the target is unchanged. Put plainly: Modulation of LXR in human myotubes assessed as increase of T0901317-induced lipogenesis using [1-14C]acetate at 1 uM after 4 days by scintillation counting. The format is protein assay. The procedure, abridged: (§3)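 Primary myotubes from satellite cells of 6 healthy donors, used after 7 days of differentiation. Treated 4 days with compounds ± T0901317 in 0.1% DMSO, then labelled 24 h with [1-14C]acetate (100 mM as printed). Lysed in NaOH; total lipids isolated by hydrophobic filtration and scintillation-counted. Normalized to protein; fold vs control, mean ± SEM, n = 3–6; dose–response n = 6.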

For experiment [7] the target is unchanged. As to the kind of experiment: Modulation of LXR in human myotubes assessed as increase of D-[14C(U)]deoxy-D-glucose uptake after 4 days by scintillation counting. The format is protein assay. The procedure, abridged:
as §2

Experiment [8] has the same target. Put plainly: Modulation of LXR in human myotubes assessed as decrease of T0901317-induced SCD1 mRNA expression at 10 uM after 4 days by qPCR analysis. The procedure, abridged: as §1
Experiment [9] shares this target. As to the kind of experiment: Modulation of LXR in human HepG2 cells assessed as decrease of T0901317-induced ABCA1 mRNA expression at 10 uM after 4 days by qPCR analysis. The format is cell-based.
The target is the same in experiment [10]. Put plainly: Modulation of LXR in human myotubes assessed as increase of D-[14C(U)]deoxy-D-glucose uptake at 1 to 50 uM after 4 days by scintillation counting. The format is protein assay. The procedure, abridged: as §2
For experiment [11] the target is unchanged. Put plainly: Modulation of LXR in human myotubes assessed as decrease of T0901317-induced ABCA1 mRNA expression at 10 uM after 4 days by qPCR analysis. Summed up:
as §1

Experiment [12] has the same target. Put plainly: Modulation of LXR in human myotubes assessed as increase of ABCA1 mRNA expression at 10 uM after 4 days by qPCR analysis. Summed up:
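Primary human myotubes (satellite cells from abdominal muscle of 6 healthy donors, differentiated 7 days at 5.5 mM glucose, 25 pM insulin) treated with compound or 0.1% DMSO for 4 days. Total RNA reverse-transcribed with hexamer primers; SYBR Green qPCR. ABCA1 normalised to 36B4 and reported as fold change versus DMSO, mean ± SEM, n = 3–11.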

For experiment [13] the target is unchanged. Put plainly: Modulation of LXR in human HepG2 cells assessed as reduction of T0901317-induced lipogenesis using [1-14C]acetate at 1 uM after 24 h by scintillation counting.
Experiment [14] shares this target. Put plainly: Modulation of LXR in human myotubes assessed as increase of ABCA1 mRNA expression at 10 uM after 4 days by qPCR analysis.
For experiment [15] the target is unchanged. Put plainly: Modulation of LXR in human myotubes assessed as reduction of T0901317-induced lipogenesis using [1-14C]acetate at 10 uM after 4 days by scintillation counting.
Experiment [16] shares this target. As to the kind of experiment: Modulation of LXR in human myotubes assessed as reduction of lipogenesis using [1-14C]acetate after 4 days by scintillation counting. The format is protein assay. Summed up: as §3
Experiment [17] shares this target. Put plainly: Modulation of LXR in human myotubes assessed as increase of D-[14C(U)]deoxy-D-glucose uptake at 1 uM after 4 days by scintillation counting. The format is protein assay. Summed up:
as §2

For experiment [18] the target is unchanged. As to the kind of experiment: Modulation of LXR in human HepG2 cells assessed as reduction of lipogenesis using [1-14C]acetate at 1 uM after 24 h by scintillation counting.

Active and inactive are the calls of the source. The rule behind the calls is not given here.

Regarding `COc1ccc2cc(COC[C@H](C)[C@@H](O)CCC(C)C)ccc2c1`, the outcome in [1], in experiment [2], in [3], in experiment [4], in experiment [5] and in experiment [6] was Active. For the same compound, the outcome in experiment [8] was Active. Further, in experiment [7], the Activity entry is “Dose-dependent effect”.
As to `CCCCCCN(CCCCCC)S(=O)(=O)c1ccc(COC[C@H](C)[C@@H](O)CCC(C)C)cc1`, the result in [1], in experiment [9], in [2], in [5], in [10] and in experiment [11] was inactive. The result in experiment [8] was inactive. The result in [6] was Active.
As for `CC(C)CC[C@H](O)[C@@H](C)[C@H]1CC[C@H]2[C@@H]3CC=C4C[C@@H](O)CC[C@]4(C)[C@H]3CC[C@]12C`, the outcome in experiment [9] and in experiment [11] was inactive. The outcome in [12], in [13], in [14] and in experiment [15] was Active.
For `CC(C)CC[C@H](O)[C@@H](C)COCc1ccc(S(=O)(=O)N(COCC[Si](C)(C)C)COCC[Si](C)(C)C)cc1`, the Activity entry in experiment [16] and in experiment [7] was “Dose-dependent effect” each time. In addition, the outcome in experiment [1], in experiment [17], in experiment [18], in experiment [6] and in experiment [8] was Active.
Consider `CC(C)CC[C@H](O)[C@@H](C)COCc1ccc(S(=O)(=O)N(C)C2CCCCC2)cc1`, for which the result in experiment [1], in [2], in experiment [5] and in [8] was inactive. Further, the result in experiment [9], in [17], in [6] and in [11] was Active. For the same compound, in experiment [7], the Activity entry is “Dose-dependent effect”.

The record behind these values is ChEMBL document CHEMBL3112443, “Development of new LXR modulators that regulate LXR target genes and reduce lipogenesis in human cell models” (Eur J Med Chem, 2014).
